Measurements reported in ChEMBL document CHEMBL3351800, “Combination of 2-methoxy-3-phenylsulfonylaminobenzamide and 2-aminobenzothiazole to discover novel anticancer agents” (Bioorg Med Chem, 2014).
Activity calls are given as the source filed them. The rule behind the calls is not given here.

Columns and labels:
MCF7 = assay: Antiproliferative activity against human MCF7 cells […] by MTT assay; assay type: functional, cell-based
[1] = Antiproliferative activity against human U87MG cells after 72 hrs by MTT assay; assay type: functional, cell-based, U-87MG ATCC; settings: U-87 MG
In short: (§1)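 Cells kept as monolayers in DMEM with 10% FBS, 5% CO2, 37 °C. Seeded at 3000-5000 cells/well, grown 24 h before dosing. Treated with 100.0, 10.0, 1.0, 0.1 and 0.01 μM of compound for 48 h. MTT (5 mg/ml in medium) added for 4 h, formazan pelleted, dissolved in DMSO, OD read at 490 nm. IC50 derived from inhibition ratios. Three separate experiments, each in triplicate.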

[2] = Antiproliferative activity against human HCT116 cells […] by MTT assay; assay type: functional, cell-based; settings: HCT-116
A549 = assay: Antiproliferative activity against human A549 cells after 72 hrs by MTT assay; assay type: functional, cell-based; settings: A549, 72 h; in short: as §1
[3] = Antitumor activity against human HCT116 cells xenografted in BALB/C mouse assessed as reduction in tumor volume at 30 mg/kg, po dosed once daily for 14 days; assay type: functional; settings: HCT-116, 336 h
In short: (§2)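 Male BALB/C nude mice (SPF, 18-20 g) received 3×10^6 HCT-116 cells subcutaneously in the flank. At 100 mm³ tumours, animals were randomised (8 controls, 5 per drug group). Compound given orally in NMP/PEG300 (1:9) once daily for 14 days; controls got vehicle. Tumour volume (length × width × width/2) recorded every 3-4 days. Sacrifice on day 26, inhibition ratios from tumour volume and weight. Mean ± standard error.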

HCT-116 = assay: Inhibition of PI3K/Akt signalling in human HCT116 cells assessed as reduction in AKT Ser473 phosphorylation at 1 uM after 1 hr by Western blot method; assay type: cell-based
In short: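 HCT-116 cells seeded at 1×10^6/well in DMEM with 10% FBS and grown 16 h at 37 °C. Exposed to compound or DMSO for 1 h at 37 °C, then lysed in ice-cold buffer and clarified at 12000 rpm, 20 min, 4 °C. Protein measured by BCA and run on SDS-PAGE. Immunoblotted for AKT, p-Ser473 AKT and β-actin, with chemiluminescent detection and densitometry. Three independent experiments, each in duplicate.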

Mus musculus [4] = assay: Toxicity in human HCT116 cells xenografted BALB/C mouse assessed as weight loss at 10 to 30 mg/kg, po dosed once daily for 14 days; assay type: organism-based, HCT-116; set-up: dose 10-30 mg/kg, route oral; settings: in vivo, 336 h
In short: (§3)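 Male BALB/C nude mice (18-20 g) carried subcutaneous flank HCT-116 xenografts (3×10^6 cells), randomised at 100 mm³. Compound dosed orally in NMP/PEG300 (1:9) once daily for 14 days; controls got vehicle alone. Body weight recorded every 3-4 days until sacrifice on day 26.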

[5] = Antitumor activity against human HCT116 cells xenografted in BALB/C mouse assessed as reduction in tumor volume at 10 mg/kg, po dosed once daily for 14 days; assay type: functional; settings: HCT-116, 336 h; in short: as §2
Mus musculus [6] = assay: Toxicity in human HCT116 cells xenografted BALB/C mouse assessed as weight loss at 30 mg/kg, po dosed once daily for 14 days; assay type: organism-based, HCT-116; set-up: dose 30 mg/kg, route oral; settings: in vivo, 336 h; in short: as §3

| IC50 (MCF7) | IC50 (A549) | SMILES | IC50 [1] | IC50 [2] | other results |
| --- | --- | --- | --- | --- | --- |
| 1.58 µM | 6.34 µM | COc1c(NS(=O)(=O)c2ccc(F)cc2)cc(-c2ccc3nc(NC(=O)C4CC4)sc3c2)cc1C(N)=O | 2.87 µM | 2.01 µM | – |
| – | – | COc1c(NS(=O)(=O)c2ccc(C)cc2)cc(-c2ccc3nc(NC(C)=O)nn3c2)cc1C(N)=O | – | 27.3 µM | – |
| 0.5 µM | 1.7 µM | COc1c(NS(=O)(=O)c2ccc(F)cc2)cc(-c2ccc3nc(NC(C)=O)sc3c2)cc1C(N)=O | 4.75 µM | 1.95 µM | inhibition in vivo at 30 mg/kg [3]: 46.9%; inhibition (HCT-116): Active; Activity (Mus musculus [4]): Non-toxic; inhibition in vivo at 10 mg/kg [5]: 40.1% |
| – | – | COc1c(NS(=O)(=O)c2ccc(F)cc2)cc(-c2ccc3nc(NC(=O)C4CC4)nn3c2)cc1C(N)=O | – | 43.5 µM | – |
| – | – | COc1c(NS(=O)(=O)c2ccc(F)cc2)cc(-c2ccc3nc(NC(C)=O)nn3c2)cc1C(N)=O | – | 25.4 µM | – |
| – | – | COc1c(NS(=O)(=O)c2ccc(F)cc2)cc(-c2ccn3nc(NC(C)=O)nc3c2)cc1C(N)=O | – | 32.6 µM | – |
| – | – | COc1c(NS(=O)(=O)c2ccc(F)cc2)cc(-c2ccn3nc(NC(=O)C4CC4)nc3c2)cc1C(N)=O | – | > 50 µM | – |
| – | – | CCOC(=O)CNc1nc2ccc(-c3cc(NS(=O)(=O)c4ccc(F)cc4)c(OC)c(C(N)=O)c3)cc2s1 | – | > 50 µM | – |
| – | – | COc1c(NS(=O)(=O)C2CC2)cc(-c2ccc3nc(NC(C)=O)nn3c2)cc1C(N)=O | – | 36.3 µM | – |
| – | 46.3 µM | COc1c(NS(=O)(=O)C2CC2)cc(-c2ccc3nc(NC(=O)C4CC4)sc3c2)cc1C(N)=O | 8.22 µM | 14.5 µM | – |
| 0.52 µM | 0.2 µM | CC(=O)Nc1nc2ccc(-c3cnc(Cl)c(NS(=O)(=O)c4ccc(F)cc4)c3)cc2s1 | 2.79 µM | 0.51 µM | – |
| 22.1 µM | 8.05 µM | COc1c(NS(=O)(=O)c2ccc(F)cc2)cc(-c2ccc3nc(NC(=O)C4CC4)sc3n2)cc1C(N)=O | 20.5 µM | 2.5 µM | – |
| 33.1 µM | 30.2 µM | COc1c(NS(=O)(=O)c2ccc(F)cc2)cc(-c2ccc3nc(NC4CC4)sc3n2)cc1C(N)=O | 41.7 µM | 35.7 µM | – |
| 0.55 µM | 0.1 µM | Cn1c(=O)n(-c2ccc(C(C)(C)C#N)cc2)c2c3cc(-c4cnc5ccccc5c4)ccc3ncc21 [DACTOLISIB] | 2.34 µM | 0.32 µM | inhibition in vivo at 30 mg/kg [3]: 24.2%; inhibition (HCT-116): Active; Activity (Mus musculus [6]): Toxic |
| 12.5 µM | 4.31 µM | COc1c(NS(=O)(=O)c2ccc(F)cc2)cc(-c2ccc3nc(NC(C)=O)sc3n2)cc1C(N)=O | 21.7 µM | 4.25 µM | – |
| – | – | COc1c(NS(=O)(=O)c2ccc(F)cc2)cc(-c2ccn3nc(N)nc3c2)cc1C(N)=O | – | > 50 µM | – |
| – | – | CC(=O)Nc1nc2ccc(-c3cc(NS(=O)(=O)c4ccc(F)cc4)c(Cl)c(C(N)=O)c3)cn2n1 | – | > 50 µM | – |
| > 50 µM | > 50 µM | NC(=O)c1cc(-c2ccc3nc(NC(=O)C4CC4)sc3c2)cc(NS(=O)(=O)c2ccc(F)cc2)c1Cl | 17.9 µM | 11.4 µM | – |
| – | – | COc1c(NS(=O)(=O)c2ccc(Cl)cc2)cc(-c2ccc3nc(NC(C)=O)nn3c2)cc1C(N)=O | – | 31.7 µM | – |
| – | – | NC(=O)c1cc(NS(=O)(=O)c2ccc(F)cc2)cc(-c2ccc3nc(NC(=O)C4CC4)sc3c2)c1 | – | > 50 µM | – |
| – | – | COc1c(NS(=O)(=O)c2ccc(F)cc2)cc(-c2ccc3nc(NC4CC4)sc3c2)cc1C(N)=O | – | > 50 µM | – |
